# Test results taken from ChEMBL document CHEMBL1800075, “Tricyclic imidazole antagonists of the Neuropeptide S Receptor” (Bioorg Med Chem Lett, 2010).
# Molecular target: T1, Neuropeptide S receptor (Homo sapiens, UniProt Q6W5P4)
# T1 sequence (Q6W5P4 whole entry): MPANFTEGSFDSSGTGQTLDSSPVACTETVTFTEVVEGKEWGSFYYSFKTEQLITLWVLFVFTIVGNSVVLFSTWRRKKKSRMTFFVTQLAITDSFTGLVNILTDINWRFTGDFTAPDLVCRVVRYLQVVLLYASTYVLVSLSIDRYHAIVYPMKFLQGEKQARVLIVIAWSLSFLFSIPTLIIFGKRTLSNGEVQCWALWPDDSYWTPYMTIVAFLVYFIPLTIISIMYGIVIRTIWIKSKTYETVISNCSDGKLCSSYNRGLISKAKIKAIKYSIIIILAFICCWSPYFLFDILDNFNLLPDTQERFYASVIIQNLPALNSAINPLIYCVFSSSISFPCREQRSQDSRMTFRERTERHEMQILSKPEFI
# Test: Antagonist activity at human recombinant NPS receptor expressed in CHOK1 cells assessed as inhibition of NPS-induced calcium mobilization by FLIPR assay
# Assay type: functional, cell-based, CHO-K1
# Settings: not given
# In short: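 Dual-sequence FLIPR Ca2+ mobilization on CHOK1 cells expressing recombinant NPSR, plated 24 h ahead at 15 K cells/well. Cells washed and loaded with Fluo4AM for 1 h at 37 °C, 5% CO2. Inhibition taken relative to NPS-stimulated control wells; IC50 from 4-parameter logistic fits; mean ± S.D. of multiple determinations.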
row,IC50 [nM],SMILES
1,145,N#Cc1ccc(C2(CC3CCCC3)c3ccccc3-c3nccn32)cc1 (configuration not stated)
2,1460,Brc1ccc(C2(Cc3ccccc3)c3cccnc3-c3nccn32)cc1 (configuration not stated)
3,369,N#Cc1ccccc1CC1(c2ccc(Br)cc2)c2ccccc2-c2nccn21 (racemic)
4,96,CC(C)N(C(=O)CCC1(c2ccc(Cl)cc2)c2ccccc2-c2nccn21)C(C)C (racemic)
5,163,Brc1ccc(C2(Cc3ccccc3)c3ccccc3-c3nccn32)cc1 (stereo in doubt; 2)
6,95,O=C(CCC1(c2ccc(Cl)cc2)c2ccccc2-c2nccn21)N1C2CCCC1CC2 (mixture of isomers)
7,154,Brc1ccc(C2(CCC3CCOCC3)c3ccccc3-c3nccn32)cc1 (racemic)
8,114,N#Cc1ccc(C2(CC3CCCCC3)c3ccccc3-c3nccn32)cc1 (configuration not stated)
9,321,Brc1ccc(C2(CC3CCCC3)c3ccccc3-c3nccn32)cc1 (racemic)
10,1320,Cc1ccc(C2(Cc3ccccc3)c3ccccc3-c3nccn32)cc1 (configuration not stated)
11,254,Brc1ccc(C2(CC3CCCCC3)c3ccccc3-c3nccn32)cc1 (racemic)
12,134,Clc1ccc(C2(CC3CCOCC3)c3ccccc3-c3nccn32)cc1 (configuration not stated)
13,131,CCC1CCCCN1C(=O)CCC1(c2ccc(Cl)cc2)c2ccccc2-c2nccn21 (mixture of isomers)
14,1730,Brc1cccc(C2(Cc3ccccc3)c3ccccc3-c3nccn32)c1 (configuration not stated)
15,239,CC(C1CCN(C(=O)CCC2(c3ccc(Cl)cc3)c3ccccc3-c3nccn32)CC1)N1CCC(F)(F)C1 (mixture of isomers)

row,SMILES,IC50 [nM]
1,Clc1ccc(C2(Cc3ccccc3)c3ccccc3-c3nccn32)cc1 (configuration not stated),358
2,Brc1ccc(C2(CC3CCCC3)c3ccccc3-c3nccn32)cn1 (configuration not stated),851
3,Brc1ccc(C2(Cc3ccccc3)c3ccccc3-c3nccn32)cn1 (configuration not stated),1500

# Test system: not listed separately
# Test: Unbound fraction in rat plasma by ultracentrifugation
# Assay type: ADME, cell-free
# Settings: not given
row,fraction unbound,SMILES
1,0.011,N#Cc1ccc(C2(CC3CCCC3)c3ccccc3-c3nccn32)cc1 (configuration not stated)
2,< 0.01,N#Cc1ccccc1CC1(c2ccc(Br)cc2)c2ccccc2-c2nccn21 (racemic)
3,0.008,CC(C)N(C(=O)CCC1(c2ccc(Cl)cc2)c2ccccc2-c2nccn21)C(C)C (racemic)
4,0.01,Brc1ccc(C2(Cc3ccccc3)c3ccccc3-c3nccn32)cc1 (stereo in doubt; 2)
5,0.006,O=C(CCC1(c2ccc(Cl)cc2)c2ccccc2-c2nccn21)N1C2CCCC1CC2 (mixture of isomers)
6,0.018,Clc1ccc(C2(CC3CCOCC3)c3ccccc3-c3nccn32)cc1 (configuration not stated)
7,0.011,CCC1CCCCN1C(=O)CCC1(c2ccc(Cl)cc2)c2ccccc2-c2nccn21 (mixture of isomers)
8,0.029,CC(C1CCN(C(=O)CCC2(c3ccc(Cl)cc3)c3ccccc3-c3nccn32)CC1)N1CCC(F)(F)C1 (mixture of isomers)

row,SMILES,fraction unbound
1,Brc1ccc(C2(CC3CCCC3)c3ccccc3-c3nccn32)cn1 (configuration not stated),0.013

# Molecular target: rat MDR1 (ABCB1, P-glycoprotein) (Rattus norvegicus, UniProt P43245)
# Test: Permeability of the compound assessed as rat MDR1-mediated directional transport ratio by cell based assay
# Settings: not told
# In short: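 Rat MDR1 directional transport ratio, calculated as (B–A)/(A–B). Average of three experiments; interassay variability 20%.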
# rat MDR1 (ABCB1, P-glycoprotein), sequence (P43245 whole entry): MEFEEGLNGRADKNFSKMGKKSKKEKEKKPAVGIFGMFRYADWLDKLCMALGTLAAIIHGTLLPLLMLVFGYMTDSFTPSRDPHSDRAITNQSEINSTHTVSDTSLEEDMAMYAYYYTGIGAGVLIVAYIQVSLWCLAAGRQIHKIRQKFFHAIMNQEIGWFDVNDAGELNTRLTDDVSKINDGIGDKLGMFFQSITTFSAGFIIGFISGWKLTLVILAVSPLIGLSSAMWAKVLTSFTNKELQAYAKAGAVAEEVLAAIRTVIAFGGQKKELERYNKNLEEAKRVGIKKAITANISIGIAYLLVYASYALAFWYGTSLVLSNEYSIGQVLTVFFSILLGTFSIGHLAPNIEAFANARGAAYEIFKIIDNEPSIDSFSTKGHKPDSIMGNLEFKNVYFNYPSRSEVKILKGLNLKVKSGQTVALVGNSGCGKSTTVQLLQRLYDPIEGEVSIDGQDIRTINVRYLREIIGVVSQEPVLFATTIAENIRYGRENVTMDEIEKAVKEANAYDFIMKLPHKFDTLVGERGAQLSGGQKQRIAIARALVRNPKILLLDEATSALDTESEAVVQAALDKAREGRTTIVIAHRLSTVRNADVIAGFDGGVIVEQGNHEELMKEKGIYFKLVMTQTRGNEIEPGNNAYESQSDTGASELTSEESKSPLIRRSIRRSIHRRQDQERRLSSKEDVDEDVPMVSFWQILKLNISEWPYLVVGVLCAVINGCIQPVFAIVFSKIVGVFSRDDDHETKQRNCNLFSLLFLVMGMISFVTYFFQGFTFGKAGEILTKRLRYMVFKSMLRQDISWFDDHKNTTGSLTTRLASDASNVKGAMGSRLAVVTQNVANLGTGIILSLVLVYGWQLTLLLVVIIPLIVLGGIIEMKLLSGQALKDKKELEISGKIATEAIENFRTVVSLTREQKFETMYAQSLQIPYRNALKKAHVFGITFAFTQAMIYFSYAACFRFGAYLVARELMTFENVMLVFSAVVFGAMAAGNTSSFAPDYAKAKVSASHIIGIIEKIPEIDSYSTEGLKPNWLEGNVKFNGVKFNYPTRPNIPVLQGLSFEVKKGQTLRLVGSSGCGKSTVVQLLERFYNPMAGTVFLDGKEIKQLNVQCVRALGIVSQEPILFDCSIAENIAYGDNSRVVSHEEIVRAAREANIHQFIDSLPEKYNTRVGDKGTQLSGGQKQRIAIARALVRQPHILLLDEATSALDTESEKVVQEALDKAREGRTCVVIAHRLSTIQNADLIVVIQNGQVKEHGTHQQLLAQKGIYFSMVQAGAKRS
row,efflux ratio,SMILES
1,0.6,N#Cc1ccc(C2(CC3CCCC3)c3ccccc3-c3nccn32)cc1 (configuration not stated)
2,1.7,N#Cc1ccccc1CC1(c2ccc(Br)cc2)c2ccccc2-c2nccn21 (racemic)
3,1.4,CC(C)N(C(=O)CCC1(c2ccc(Cl)cc2)c2ccccc2-c2nccn21)C(C)C (racemic)
4,1.7,O=C(CCC1(c2ccc(Cl)cc2)c2ccccc2-c2nccn21)N1C2CCCC1CC2 (mixture of isomers)
5,1.6,N#Cc1ccc(C2(CC3CCCCC3)c3ccccc3-c3nccn32)cc1 (configuration not stated)
6,1.4,Clc1ccc(C2(CC3CCOCC3)c3ccccc3-c3nccn32)cc1 (configuration not stated)
7,1.6,CCC1CCCCN1C(=O)CCC1(c2ccc(Cl)cc2)c2ccccc2-c2nccn21 (mixture of isomers)
8,2,CC(C1CCN(C(=O)CCC2(c3ccc(Cl)cc3)c3ccccc3-c3nccn32)CC1)N1CCC(F)(F)C1 (mixture of isomers)

row,SMILES,efflux ratio
1,Brc1ccc(C2(CC3CCCC3)c3ccccc3-c3nccn32)cn1 (configuration not stated),1.3

# Test system: not listed separately
# Test: Passive permeability of the compound
# Assay type: ADME
# Settings: not told
row,Papp [×10⁻⁶ cm/s],SMILES
1,22,N#Cc1ccc(C2(CC3CCCC3)c3ccccc3-c3nccn32)cc1 (configuration not stated)
2,17,N#Cc1ccccc1CC1(c2ccc(Br)cc2)c2ccccc2-c2nccn21 (racemic)
3,10,Brc1ccc(C2(Cc3ccccc3)c3ccccc3-c3nccn32)cc1 (stereo in doubt; 2)
4,17,N#Cc1ccc(C2(CC3CCCCC3)c3ccccc3-c3nccn32)cc1 (configuration not stated)
5,31,Clc1ccc(C2(CC3CCOCC3)c3ccccc3-c3nccn32)cc1 (configuration not stated)

row,SMILES,Papp [×10⁻⁶ cm/s]
1,Brc1ccc(C2(CC3CCCC3)c3ccccc3-c3nccn32)cn1 (configuration not stated),25

# Test system: not listed separately
# Test: Clearance in iv dosed rat
# Assay type: ADME, organism-based
# Settings: in vivo
# In short: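 IV clearance in rats measured in cassette dosing experiments.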
row,clearance [mL/min/kg],SMILES
1,26,CC(C)N(C(=O)CCC1(c2ccc(Cl)cc2)c2ccccc2-c2nccn21)C(C)C (racemic)
2,34,O=C(CCC1(c2ccc(Cl)cc2)c2ccccc2-c2nccn21)N1C2CCCC1CC2 (mixture of isomers)
3,20,CCC1CCCCN1C(=O)CCC1(c2ccc(Cl)cc2)c2ccccc2-c2nccn21 (mixture of isomers)
4,38,CC(C1CCN(C(=O)CCC2(c3ccc(Cl)cc3)c3ccccc3-c3nccn32)CC1)N1CCC(F)(F)C1 (mixture of isomers)

# Test system: not listed separately
# Test: Lipophilicity, log P of the compound
# Assay type: physicochemical
# Settings: octanol/water
row,logP,SMILES
1,> 3.8,Brc1ccc(C2(Cc3ccccc3)c3ccccc3-c3nccn32)cc1 (stereo in doubt; 2)
